Assay results as given in article PMC6360136 (Investigational new drugs, 2018).

Assays:
[1] = Tissue distribution and pharmacokinetic study; type: in vivo; settings: single 1 mg/kg, NSG mice
In short: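 Female NSG mice (4–10 weeks) received a single 1 mg/kg dose, either i.v. in 10% EtOH/5% Tween-80/85% saline or i.p. in DMSO; 3 mice per time point. Plasma and tissues were collected at 10 min and 1, 3, 8, 24 and 48 h. Tissues were homogenised in PBS, proteins precipitated in acetonitrile/methanol with harmine internal standard, and samples quantified by positive-ESI MRM LC-MS/MS against matrix calibration curves. PK parameters came from noncompartmental analysis.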

[2] = tested on: EC68, EC46 and PANC-1 cells; experiment: Cell growth MTT assay; type: cell-based, human; settings: in vitro studies, Fig. 1, MTT 48 h
In short: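 PANC-1 and primary patient-derived pancreatic cancer lines EC46 and EC68 were grown in DMEM/F-12K (1:1) with 10% FBS at 37 °C and 5% CO2. Cells were seeded at 5000/well and attached overnight. They were then exposed for 48 h to the test compound at various concentrations or to EtOH solvent control. Viability was read by MTT, and curves were fitted by nonlinear regression.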

PANC-1 cells = experiment: Cell viability assay; type: cell-based, human; settings: PANC-1 cells, MTT, 48 h

SMILES: CC[C@H](C)[C@@H]1C(=O)N2CCC[C@@H]2C(=O)O[C@H](C(C)(C)C)C[C@@H](C)C[C@@H](O)C(C)(C)C2=N[C@H](CCC(=O)N[C@@H](Cc3ccc(OC)cc3)C(=O)N(C)[C@@H](C)C(=O)N1C)CS2 [Apra S10, apratoxin S10]
- AUC (area under the concentration-time curve to infinity) ([1]; Brain, IP): 3067 ng·h/mL
- AUCt (area under the concentration-time curve) ([1]; Brain, IP): 727 ng·h/mL
- CL/F (clearance) ([1]; Brain, IP): 5.43 mL/min/kg
- Cmax (peak concentration) ([1]; Brain, IP): 18 ng/mL
- Ke (elimination rate constant) ([1]; Brain, IP): 0.006 h⁻¹
- MRT (mean residence time) ([1]; Brain, IP): 170.68 h
- Tmax (time to peak concentration) ([1]; Brain, IP): 0.17 h
- Vz/F (volume of distribution) ([1]; Brain, IP): 55.015 L/kg
- t1/2 (half-life) ([1]; Brain, IP): 116.95 h
- AUC (area under the concentration-time curve to infinity) ([1]; Brain, IV): 2442 ng·h/mL
- AUCt (area under the concentration-time curve) ([1]; Brain, IV): 874 ng·h/mL
- CL/F (clearance) ([1]; Brain, IV): 6.82 mL/min/kg
- Cmax (peak concentration) ([1]; Brain, IV): 63 ng/mL
- Ke (elimination rate constant) ([1]; Brain, IV): 0.009 h⁻¹
- MRT (mean residence time) ([1]; Brain, IV): 110.88 h
- Tmax (time to peak concentration) ([1]; Brain, IV): 0.17 h
- Vz/F (volume of distribution) ([1]; Brain, IV): 46.571 L/kg
- t1/2 (half-life) ([1]; Brain, IV): 78.84 h
- AUC (area under the concentration-time curve to infinity) ([1]; Kidney, IP): 5559 ng·h/mL
- AUCt (area under the concentration-time curve) ([1]; Kidney, IP): 4508 ng·h/mL
- CL/F (clearance) ([1]; Kidney, IP): 3 mL/min/kg
- Cmax (peak concentration) ([1]; Kidney, IP): 403 ng/mL
- Ke (elimination rate constant) ([1]; Kidney, IP): 0.036 h⁻¹
- MRT (mean residence time) ([1]; Kidney, IP): 25.57 h
- Tmax (time to peak concentration) ([1]; Kidney, IP): 1.00 h
- Vz/F (volume of distribution) ([1]; Kidney, IP): 5.02 L/kg
- t1/2 (half-life) ([1]; Kidney, IP): 19.34 h
- AUC (area under the concentration-time curve to infinity) ([1]; Kidney, IV): 3345 ng·h/mL
- AUCt (area under the concentration-time curve) ([1]; Kidney, IV): 3285 ng·h/mL
- CL/F (clearance) ([1]; Kidney, IV): 4.98 mL/min/kg
- Cmax (peak concentration) ([1]; Kidney, IV): 753 ng/mL
- Ke (elimination rate constant) ([1]; Kidney, IV): 0.077 h⁻¹
- MRT (mean residence time) ([1]; Kidney, IV): 9.34 h
- Tmax (time to peak concentration) ([1]; Kidney, IV): 0.17 h
- Vz/F (volume of distribution) ([1]; Kidney, IV): 3.892 L/kg
- t1/2 (half-life) ([1]; Kidney, IV): 9.03 h
- AUC (area under the concentration-time curve to infinity) ([1]; Liver, IP): 7951 ng·h/mL
- AUCt (area under the concentration-time curve) ([1]; Liver, IP): 7485 ng·h/mL
- CL/F (clearance) ([1]; Liver, IP): 2.1 mL/min/kg
- Cmax (peak concentration) ([1]; Liver, IP): 945 ng/mL
- Ke (elimination rate constant) ([1]; Liver, IP): 0.067 h⁻¹
- MRT (mean residence time) ([1]; Liver, IP): 12.77 h
- Tmax (time to peak concentration) ([1]; Liver, IP): 0.17 h
- Vz/F (volume of distribution) ([1]; Liver, IP): 1.865 L/kg
- t1/2 (half-life) ([1]; Liver, IP): 10.28 h
- AUC (area under the concentration-time curve to infinity) ([1]; Liver, IV): 6560 ng·h/mL
- AUCt (area under the concentration-time curve) ([1]; Liver, IV): 6095 ng·h/mL
- CL/F (clearance) ([1]; Liver, IV): 2.53 mL/min/kg
- Cmax (peak concentration) ([1]; Liver, IV): 1127 ng/mL
- Ke (elimination rate constant) ([1]; Liver, IV): 0.056 h⁻¹
- MRT (mean residence time) ([1]; Liver, IV): 14.08 h
- Tmax (time to peak concentration) ([1]; Liver, IV): 0.17 h
- Vz/F (volume of distribution) ([1]; Liver, IV): 2.741 L/kg
- t1/2 (half-life) ([1]; Liver, IV): 12.46 h
- AUC (area under the concentration-time curve to infinity) ([1]; Lung, IP): 3310 ng·h/mL
- AUCt (area under the concentration-time curve) ([1]; Lung, IP): 2321 ng·h/mL
- CL/F (clearance) ([1]; Lung, IP): 5.03 mL/min/kg
- Cmax (peak concentration) ([1]; Lung, IP): 210 ng/mL
- Ke (elimination rate constant) ([1]; Lung, IP): 0.023 h⁻¹
- MRT (mean residence time) ([1]; Lung, IP): 38.38 h
- Tmax (time to peak concentration) ([1]; Lung, IP): 0.17 h
- Vz/F (volume of distribution) ([1]; Lung, IP): 13.044 L/kg
- t1/2 (half-life) ([1]; Lung, IP): 29.93 h
- AUC (area under the concentration-time curve to infinity) ([1]; Lung, IV): 2768 ng·h/mL
- AUCt (area under the concentration-time curve) ([1]; Lung, IV): 2273 ng·h/mL
- CL/F (clearance) ([1]; Lung, IV): 6.02 mL/min/kg
- Cmax (peak concentration) ([1]; Lung, IV): 329 ng/mL
- Ke (elimination rate constant) ([1]; Lung, IV): 0.041 h⁻¹
- MRT (mean residence time) ([1]; Lung, IV): 24.55 h
- Tmax (time to peak concentration) ([1]; Lung, IV): 0.17 h
- Vz/F (volume of distribution) ([1]; Lung, IV): 8.837 L/kg
- t1/2 (half-life) ([1]; Lung, IV): 16.95 h
- AUC (area under the concentration-time curve to infinity) ([1]; Pancreas, IP): 60205 ng·h/mL
- AUCt (area under the concentration-time curve) ([1]; Pancreas, IP): 54532 ng·h/mL
- CL/F (clearance) ([1]; Pancreas, IP): 0.283 mL/min/kg
- Cmax (peak concentration) ([1]; Pancreas, IP): 2883 ng/mL
- Ke (elimination rate constant) ([1]; Pancreas, IP): 0.051 h⁻¹
- MRT (mean residence time) ([1]; Pancreas, IP): 17.46 h
- Tmax (time to peak concentration) ([1]; Pancreas, IP): 3.00 h
- Vz/F (volume of distribution) ([1]; Pancreas, IP): 0.323 L/kg
- t1/2 (half-life) ([1]; Pancreas, IP): 13.49 h
- AUC (area under the concentration-time curve to infinity) ([1]; Pancreas, IV): 49289 ng·h/mL
- AUCt (area under the concentration-time curve) ([1]; Pancreas, IV): 45982 ng·h/mL
- CL/F (clearance) ([1]; Pancreas, IV): 0.333 mL/min/kg
- Cmax (peak concentration) ([1]; Pancreas, IV): 2348 ng/mL
- Ke (elimination rate constant) ([1]; Pancreas, IV): 0.059 h⁻¹
- MRT (mean residence time) ([1]; Pancreas, IV): 14.80 h
- Tmax (time to peak concentration) ([1]; Pancreas, IV): 8.00 h
- Vz/F (volume of distribution) ([1]; Pancreas, IV): 0.342 L/kg
- t1/2 (half-life) ([1]; Pancreas, IV): 11.70 h
- AUC (area under the concentration-time curve to infinity) ([1]; Plasma, IP): 1292 ng·h/mL
- AUCt (area under the concentration-time curve) ([1]; Plasma, IP): 1251 ng·h/mL
- CL/F (clearance) ([1]; Plasma, IP): 12.9 mL/min/kg
- Cmax (peak concentration) ([1]; Plasma, IP): 775 ng/mL
- Ke (elimination rate constant) ([1]; Plasma, IP): 0.082 h⁻¹
- MRT (mean residence time) ([1]; Plasma, IP): 6.54 h
- Tmax (time to peak concentration) ([1]; Plasma, IP): 0.17 h
- Vz/F (volume of distribution) ([1]; Plasma, IP): 9.49 L/kg
- t1/2 (half-life) ([1]; Plasma, IP): 8.50 h
- AUC (area under the concentration-time curve to infinity) ([1]; Plasma, IV): 1303 ng·h/mL
- AUCt (area under the concentration-time curve) ([1]; Plasma, IV): 1287 ng·h/mL
- CL/F (clearance) ([1]; Plasma, IV): 12.8 mL/min/kg
- Cmax (peak concentration) ([1]; Plasma, IV): 1072 ng/mL
- Ke (elimination rate constant) ([1]; Plasma, IV): 0.089 h⁻¹
- MRT (mean residence time) ([1]; Plasma, IV): 4.20 h
- Tmax (time to peak concentration) ([1]; Plasma, IV): 0.17 h
- Vz/F (volume of distribution) ([1]; Plasma, IV): 8.616 L/kg
- t1/2 (half-life) ([1]; Plasma, IV): 7.78 h
- AUC (area under the concentration-time curve to infinity) ([1]; Salivary gland, IP): 19233 ng·h/mL
- AUCt (area under the concentration-time curve) ([1]; Salivary gland, IP): 13009 ng·h/mL
- CL/F (clearance) ([1]; Salivary gland, IP): 0.867 mL/min/kg
- Cmax (peak concentration) ([1]; Salivary gland, IP): 556 ng/mL
- Ke (elimination rate constant) ([1]; Salivary gland, IP): 0.024 h⁻¹
- MRT (mean residence time) ([1]; Salivary gland, IP): 41.75 h
- Tmax (time to peak concentration) ([1]; Salivary gland, IP): 3.00 h
- Vz/F (volume of distribution) ([1]; Salivary gland, IP): 2.2 L/kg
- t1/2 (half-life) ([1]; Salivary gland, IP): 29.33 h
- AUC (area under the concentration-time curve to infinity) ([1]; Salivary gland, IV): 26182 ng·h/mL
- AUCt (area under the concentration-time curve) ([1]; Salivary gland, IV): 23604 ng·h/mL
- CL/F (clearance) ([1]; Salivary gland, IV): 0.633 mL/min/kg
- Cmax (peak concentration) ([1]; Salivary gland, IV): 1258 ng/mL
- Ke (elimination rate constant) ([1]; Salivary gland, IV): 0.048 h⁻¹
- MRT (mean residence time) ([1]; Salivary gland, IV): 19.56 h
- Tmax (time to peak concentration) ([1]; Salivary gland, IV): 1.00 h
- Vz/F (volume of distribution) ([1]; Salivary gland, IV): 0.797 L/kg
- t1/2 (half-life) ([1]; Salivary gland, IV): 14.46 h
- AUC (area under the concentration-time curve to infinity) ([1]; Spleen, IP): 6586 ng·h/mL
- AUCt (area under the concentration-time curve) ([1]; Spleen, IP): 5011 ng·h/mL
- CL/F (clearance) ([1]; Spleen, IP): 2.53 mL/min/kg
- Cmax (peak concentration) ([1]; Spleen, IP): 253 ng/mL
- Ke (elimination rate constant) ([1]; Spleen, IP): 0.031 h⁻¹
- MRT (mean residence time) ([1]; Spleen, IP): 31.38 h
- Tmax (time to peak concentration) ([1]; Spleen, IP): 0.17 h
- Vz/F (volume of distribution) ([1]; Spleen, IP): 4.868 L/kg
- t1/2 (half-life) ([1]; Spleen, IP): 22.22 h
- AUC (area under the concentration-time curve to infinity) ([1]; Spleen, IV): 6838 ng·h/mL
- AUCt (area under the concentration-time curve) ([1]; Spleen, IV): 4686 ng·h/mL
- CL/F (clearance) ([1]; Spleen, IV): 2.43 mL/min/kg
- Cmax (peak concentration) ([1]; Spleen, IV): 195 ng/mL
- Ke (elimination rate constant) ([1]; Spleen, IV): 0.027 h⁻¹
- MRT (mean residence time) ([1]; Spleen, IV): 38.00 h
- Tmax (time to peak concentration) ([1]; Spleen, IV): 8.00 h
- Vz/F (volume of distribution) ([1]; Spleen, IV): 5.353 L/kg
- t1/2 (half-life) ([1]; Spleen, IV): 25.37 h
- concentration required to achieve the maximal response [2]: around 50 nM
- concentration required to achieve the maximal response (minimum effective concentration) [2]: ~40 ng/mL
- GI50 (PANC-1 cells): 2.75 nM
